According to ChEMBL document CHEMBL2331304, “N1,N3-disubstituted uracils as nonnucleoside inhibitors of HIV-1 reverse transcriptase” (Bioorg Med Chem, 2013):
Active and inactive are the calls of the source. No cut-off for these calls is given here.

What was measured:
[1] = Selectivity index, ratio of CC50 for human MT4 cells to EC50 for HIV1 3B infected in human MT4 cells; format: toxicity, cell-based; settings: MT4 cells (uninfected for CC50; HIV-1 3B infected for EC50)
[2] = test system: Human respirovirus 3; assay: Antiviral activity against Parainfluenza virus 3; format: functional, organism-based
[3] = target: Human immunodeficiency virus type 1 reverse transcriptase (Human immunodeficiency virus 1, UniProt Q72547, L100I); assay: Inhibition of HIV1 reverse transcriptase p66/p51 L100I mutant after 30 mins by liquid scintillation counting
[4] = target: Human immunodeficiency virus type 1 reverse transcriptase (Human immunodeficiency virus 1, UniProt Q72547, V106A); assay: Inhibition of HIV1 reverse transcriptase p66/p51 V106A mutant after 30 mins by liquid scintillation counting
[5] = test system: Respiratory syncytial virus; assay: Antiviral activity against Respiratory syncytial virus; format: functional, organism-based
[6] = test system: Mammalian orthoreovirus 1; assay: Antiviral activity against Reovirus 1; format: functional, organism-based
[7] = test system: Vesicular stomatitis virus; assay: Antiviral activity against Vesicular stomatitis virus; format: functional, organism-based
[8] = test system: Vaccinia virus; assay: Antiviral activity against Vaccinia virus; format: functional, organism-based; settings: Orthopoxvirus vaccinia
[9] = Inhibition of HIV1 reverse transcriptase p66/p51 G190A mutant after 30 mins by liquid scintillation counting; design: species or system Human immunodeficiency virus 1
[10] = test system: Influenza A virus; assay: Antiviral activity against Influenza A virus H3N2; format: functional, organism-based
[11] = target: Human immunodeficiency virus type 1 reverse transcriptase (Human immunodeficiency virus 1, UniProt Q72547, K103N/Y181C); assay: Inhibition of HIV1 reverse transcriptase p66/p51 K103N/Y181C mutant after 30 mins by liquid scintillation counting
[12] = test system: Human alphaherpesvirus 2; assay: Antiviral activity against Human herpesvirus 2; format: functional, organism-based
Outline: (§1)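 Confluent HEL, Vero, HeLa or MDCK monolayers (cell type per virus not specified) were inoculated with 100 CCID50 of virus, with a range of compound concentrations. Strains were HSV-1 KOS and TK− ACV-resistant KOS, HSV-2 Lyons and G, and HCMV AD-169 and Davis. Cytopathicity or plaques were scored once complete in untreated infected controls.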

[13] = test system: Sindbis virus; assay: Antiviral activity against Sindbis virus; format: functional, organism-based
[14] = test system: Feline coronavirus; assay: Antiviral activity against Feline coronavirus; format: functional, organism-based
[15] = target: Human immunodeficiency virus type 1 reverse transcriptase (Human immunodeficiency virus 1, UniProt Q72547, Y181C); assay: Inhibition of HIV1 reverse transcriptase p66/p51 Y181C mutant after 30 mins by liquid scintillation counting
[16] = test system: Punta Toro virus; assay: Antiviral activity against Punta Toro virus; format: functional, organism-based
[17] = target: Human immunodeficiency virus type 1 reverse transcriptase (Human immunodeficiency virus 1, UniProt Q72547); assay: Non-competitive inhibition of wild type HIV1 reverse transcriptase p66/p51 after 30 mins by liquid scintillation counting
[18] = test system: Coxsackievirus B4; assay: Antiviral activity against Coxsackievirus B4; format: functional, organism-based
[19] = test system: Human alphaherpesvirus 1; assay: Antiviral activity against Human herpesvirus 1; format: functional, organism-based; outline: as §1
[20] = test system: MT4; assay: Cytotoxicity against human MT4 cells after 4 days by MTT assay; format: cell-based; settings: mt4, 96 h
[21] = test system: Influenza B virus; assay: Antiviral activity against influenza B virus; format: functional, organism-based
[22] = test system: Human immunodeficiency virus 1; assay: Antiviral activity against HIV1 3B infected in human MT4 cells assessed as inhibition of virus-induced cytopathic effect after 4 days by MTT assay; format: functional, organism-based; settings: Human immunodeficiency virus 1, 3B, MT4, 96 h
Outline: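 HIV-1 in MT-4 cells at 1 × 10^5 cells/ml, infected at MOI 0.02 (virus stock titrated as CCID50), then plated immediately onto varying compound concentrations. After 4 days at 37 °C, viable cells counted by MTT.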

[23] = test system: Human alphaherpesvirus 3; assay: Antiviral activity against Varicella zoster virus; format: functional, organism-based
Outline: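 VZV strain Oka and the TK− strain 07-1 were inoculated at 20 PFU onto confluent cell monolayers in the presence of varying compound concentrations. Plaque formation was recorded once complete in untreated infected controls.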

[24] = target: Human immunodeficiency virus type 1 reverse transcriptase (Human immunodeficiency virus 1, UniProt Q72547, K103N); assay: Inhibition of HIV1 reverse transcriptase p66/p51 K103N mutant after 30 mins by liquid scintillation counting
[25] = test system: Influenza A virus; assay: Antiviral activity against Influenza A virus H1N1; format: functional, organism-based
[26] = test system: Human betaherpesvirus 5; assay: Antiviral activity against HCMV Davis; format: functional, organism-based; settings: Human betaherpesvirus 5, Davis; outline: as §1
[27] = test system: Human betaherpesvirus 5; assay: Antiviral activity against HCMV AD169; format: functional, organism-based; settings: Human betaherpesvirus 5, AD169; outline: as §1

Q: Which selectivity ratio [1] does the source give for `Cc1ccc(OCCn2ccc(=O)n(Cc3cc(C)cc(C)c3)c2=O)cc1` here?
A: Its selectivity ratio is > 1270.

Q: What about the Activity [2] of the same compound?
A: Its Activity is “inactive”.

Q: What about the Ki [3] of the same compound?
A: Its Ki is 0.13 µM.

Q: What about the Ki [4] of the same compound?
A: Its Ki is 7.5 µM.

Q: What about the Activity [5] of the same compound?
A: The Activity was “inactive”.

Q: What about the Activity [6] of the same compound?
A: Its Activity is “inactive”.

Q: What about the Activity [7] of the same compound?
A: The Activity was “inactive”.

Q: And the Activity [8]?
A: The Activity was “inactive”.

Q: What about the Ki [9] of the same compound?
A: Its Ki is 0.36 µM.

Q: What about the Activity [10] of the same compound?
A: Its Activity is “inactive”.

Q: What about the Ki [11] of the same compound?
A: The Ki was > 26 µM.

Q: And the Activity [12]?
A: Its Activity is “inactive”.

Q: And the Activity [13]?
A: Its Activity is “inactive”.

Q: And the Activity [14]?
A: The Activity was “inactive”.

Q: And the Ki [15]?
A: Its Ki is 169 µM.

Q: What about the Activity [16] of the same compound?
A: Its Activity is “inactive”.

Q: And the Ki [17]?
A: The Ki was 0.26 µM.

Q: What about the Activity [18] of the same compound?
A: Its Activity is “inactive”.

Q: And the Activity [19]?
A: The Activity was “inactive”.

Q: And the CC50 [20]?
A: The CC50 was > 343 µM.

Q: And the Activity [21]?
A: Its Activity is “inactive”.

Q: And the EC50 [22]?
A: Its EC50 is 0.27 µM.

Q: And the Activity [23]?
A: Its Activity is “inactive”.

Q: And the Ki [24]?
A: The Ki was > 26 µM.

Q: And the Activity [25]?
A: Its Activity is “inactive”.

Q: For `O=c1ccn(C/C=C/c2ccccc2)c(=O)n1Cc1cc(Cl)cc(Cl)c1`, which selectivity ratio [1] is on record?
A: The selectivity ratio was 24.

Q: What about the Activity [2] of the same compound?
A: Its Activity is “inactive”.

Q: What about the Ki [3] of the same compound?
A: The Ki was 0.92 µM.

Q: What about the Ki [4] of the same compound?
A: Its Ki is 11 µM.

Q: And the Activity [5]?
A: The Activity was “inactive”.

Q: And the IC50 [26]?
A: The IC50 was 12 µM.

Q: What about the Activity [6] of the same compound?
A: The Activity was “inactive”.

Q: And the Activity [7]?
A: The Activity was “inactive”.

Q: And the Activity [8]?
A: The Activity was “inactive”.

Q: What about the Ki [9] of the same compound?
A: The Ki was 0.55 µM.

Q: And the Activity [10]?
A: The Activity was “inactive”.

Q: What about the Ki [11] of the same compound?
A: The Ki was > 100 µM.

Q: What about the Activity [12] of the same compound?
A: Its Activity is “inactive”.

Q: What about the Activity [13] of the same compound?
A: Its Activity is “inactive”.

Q: What about the Activity [14] of the same compound?
A: Its Activity is “inactive”.

Q: What about the Ki [15] of the same compound?
A: The Ki was 43 µM.

Q: And the Activity [16]?
A: The Activity was “inactive”.

Q: And the Ki [17]?
A: Its Ki is 0.67 µM.

Q: What about the Activity [18] of the same compound?
A: Its Activity is “inactive”.

Q: And the IC50 [27]?
A: Its IC50 is 9.4 µM.

Q: What about the Activity [19] of the same compound?
A: Its Activity is “inactive”.

Q: What about the CC50 [20] of the same compound?
A: Its CC50 is 49 µM.

Q: And the Activity [21]?
A: The Activity was “inactive”.

Q: And the EC50 [22]?
A: Its EC50 is 1.99 µM.

Q: And the Activity [23]?
A: The Activity was “inactive”.

Q: And the Ki [24]?
A: The Ki was 15.5 µM.

Q: And the Activity [25]?
A: The Activity was “inactive”.

Q: With `Cc1cc(C)cc(Cn2c(=O)ccn(C/C=C/c3ccccc3)c2=O)c1` as the compound, how does the selectivity ratio [1] read?
A: The selectivity ratio was 202.

Q: What about the Activity [2] of the same compound?
A: The Activity was “inactive”.

Q: What about the Ki [3] of the same compound?
A: The Ki was 0.76 µM.

Q: What about the Ki [4] of the same compound?
A: Its Ki is 2.9 µM.

Q: What about the Activity [5] of the same compound?
A: Its Activity is “inactive”.

Q: And the Activity [6]?
A: Its Activity is “inactive”.

Q: What about the Activity [7] of the same compound?
A: The Activity was “inactive”.

Q: What about the Activity [8] of the same compound?
A: The Activity was “inactive”.

Q: What about the Ki [9] of the same compound?
A: The Ki was 0.4 µM.

Q: What about the Activity [10] of the same compound?
A: Its Activity is “inactive”.

Q: What about the Ki [11] of the same compound?
A: The Ki was > 100 µM.

Q: What about the Activity [12] of the same compound?
A: The Activity was “inactive”.

Q: What about the Activity [13] of the same compound?
A: Its Activity is “inactive”.

Q: What about the Activity [14] of the same compound?
A: Its Activity is “inactive”.

Q: What about the Ki [15] of the same compound?
A: Its Ki is 75 µM.

Q: And the Activity [16]?
A: Its Activity is “inactive”.

Q: What about the Ki [17] of the same compound?
A: The Ki was 0.55 µM.

Q: What about the Activity [18] of the same compound?
A: The Activity was “inactive”.

Q: And the Activity [19]?
A: The Activity was “inactive”.

Q: What about the CC50 [20] of the same compound?
A: The CC50 was 257 µM.

Q: And the Activity [21]?
A: The Activity was “inactive”.

Q: And the EC50 [22]?
A: The EC50 was 1.27 µM.

Q: What about the Activity [23] of the same compound?
A: The Activity was “inactive”.

Q: What about the Ki [24] of the same compound?
A: Its Ki is 12 µM.

Q: And the Activity [25]?
A: Its Activity is “inactive”.

Q: Which results are given for `Cc1cc(Br)cc(Cn2c(=O)ccn(C/C=C/c3ccccc3)c2=O)c1`?
A: selectivity ratio [1]: 73; Activity [2]: inactive; Ki [3]: 0.24 µM; Ki [4]: 2.3 µM; Activity [5]: inactive; IC50 [26]: ≥ 20 µM; Activity [6]: inactive; Activity [7]: inactive; Activity [8]: inactive; Ki [9]: 0.18 µM; Activity [10]: inactive; Ki [11]: 85 µM; Activity [12]: inactive; Activity [13]: inactive; Activity [14]: inactive; Ki [15]: 20 µM; Activity [16]: inactive; Ki [17]: 0.31 µM; Activity [18]: inactive; IC50 [27]: 16 µM; Activity [19]: inactive; CC50 [20]: 100 µM; Activity [21]: inactive; EC50 [22]: 1.36 µM; Activity [23]: inactive; Ki [24]: 6.9 µM; Activity [25]: inactive

Q: With `O=c1ccn(C/C=C/c2ccccc2)c(=O)n1Cc1cc(Br)cc(Br)c1` as the compound, how does the selectivity ratio [1] read?
A: Its selectivity ratio is 134.

Q: And the Activity [2]?
A: The Activity was “inactive”.

Q: What about the Ki [3] of the same compound?
A: The Ki was 0.36 µM.

Q: And the Ki [4]?
A: Its Ki is 4.2 µM.

Q: And the Activity [5]?
A: The Activity was “inactive”.

Q: And the Activity [6]?
A: The Activity was “inactive”.

Q: What about the Activity [7] of the same compound?
A: Its Activity is “inactive”.

Q: What about the Activity [8] of the same compound?
A: The Activity was “inactive”.

Q: And the Ki [9]?
A: The Ki was 0.3 µM.

Q: What about the Activity [10] of the same compound?
A: Its Activity is “inactive”.

Q: And the Ki [11]?
A: Its Ki is > 100 µM.

Q: What about the Activity [12] of the same compound?
A: The Activity was “inactive”.

Q: And the Activity [13]?
A: The Activity was “inactive”.

Q: What about the Activity [14] of the same compound?
A: The Activity was “inactive”.

Q: And the Ki [15]?
A: Its Ki is 25 µM.

Q: What about the Activity [16] of the same compound?
A: Its Activity is “inactive”.

Q: And the Ki [17]?
A: Its Ki is 0.31 µM.

Q: And the Activity [18]?
A: The Activity was “inactive”.

Q: What about the Activity [19] of the same compound?
A: Its Activity is “inactive”.

Q: And the CC50 [20]?
A: The CC50 was 231 µM.

Q: And the Activity [21]?
A: The Activity was “inactive”.

Q: What about the EC50 [22] of the same compound?
A: Its EC50 is 1.72 µM.

Q: And the Activity [23]?
A: Its Activity is “inactive”.

Q: What about the Ki [24] of the same compound?
A: Its Ki is 9.4 µM.

Q: What about the Activity [25] of the same compound?
A: The Activity was “inactive”.
